Measurements from ChEMBL document CHEMBL2434951, “Synthesis and antimicrobial activity of polyhalobenzonitrile quinazolin-4(3H)-one derivatives” (2013).
Values after ≈ are worked out from the molar mass of the structure shown. Active and inactive are the calls of the source. The rule behind the calls is not given here.

Tests used:
Format in all cases: functional
Pseudomonas aeruginosa [1] = test: Antibacterial activity against Pseudomonas aeruginosa ATCC 15442 assessed as growth inhibition after 24 hrs by liquid dilution method
In short: (§1)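 Liquid (tube) dilution. Compounds and positive controls in DMSO at 11 concentrations from 0.98 upward. Each tube held 1 mL compound solution plus bacterial or fungal inoculum and sterile water. Incubated 24 h, then checked for turbidity; MIC is the lowest concentration without growth. Chlorothalonil, norfloxacin and fluconazole as standards.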

Escherichia coli [2] = test: Antibacterial activity against Escherichia coli ATCC 8099 assessed as growth inhibition at 1000 ug/mL after 24 hrs by disk diffusion assay; conditions: ATCC 8099, 24 h, read-out: DIZ
In short: (§2)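 Disk diffusion on nutrient agar, inoculum spread evenly. Disks of 6 mm Whatman No. 1 paper, dry-heat sterilized at 121 °C for 1 h, soaked in test compound at 1000 (micro)g/mL. Norfloxacin and chlorothalonil disks as positive controls, DMSO disks as negative control. Plates incubated 24 h at 37 °C. Inhibition zone diameter measured in mm.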

Escherichia coli [3] = test: Antibacterial activity against Escherichia coli ATCC 8099 assessed as growth inhibition after 24 hrs by liquid dilution method; conditions: ATCC 8099, 24 h; in short: as §1
Bacillus cereus [4] = test: Bactericidal activity against Bacillus cereus ATCC 14579 after 18 to 24 hrs; conditions: read-out: MBC99.9
In short: (§3)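 After the liquid dilution MIC tubes, 0.1 mL from each tube spread on agar plates. Colonies counted after 18–24 h incubation at 35 °C. MBC taken as the lowest drug concentration killing 99.9% of the inoculum.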

Candida albicans [5] = test: Fungicidal activity against Candida albicans ATCC 10231 after 18 to 24 hrs; conditions: read-out: MFC99.9; in short: as §3
Staphylococcus aureus [6] = test: Bactericidal activity against Staphylococcus aureus ATCC 6538 after 18 to 24 hrs; conditions: read-out: MBC99.9; in short: as §3
Staphylococcus aureus [7] = test: Antibacterial activity against Staphylococcus aureus ATCC 6538 assessed as growth inhibition after 24 hrs by liquid dilution method; conditions: ATCC 6538, 24 h; in short: as §1
Pseudomonas aeruginosa [8] = test: Antibacterial activity against Pseudomonas aeruginosa ATCC 15442 assessed as growth inhibition at 1000 ug/mL after 24 hrs by disk diffusion assay; conditions: ATCC 15442, 24 h, read-out: DIZ; in short: as §2
Bacillus cereus [9] = test: Antibacterial activity against Bacillus cereus ATCC 14579 assessed as growth inhibition after 24 hrs by liquid dilution method; conditions: ATCC 14579, 24 h; in short: as §1
Candida albicans [10] = test: Antifungal activity against Candida albicans ATCC 10231 assessed as growth inhibition at 1000 ug/mL after 24 hrs by disk diffusion assay; conditions: for zone of inhibition at 1000 µg/mL: ATCC 10231, 24 h, read-out: DIZ; in short: as §2
Bacillus cereus [11] = test: Antibacterial activity against Bacillus cereus ATCC 14579 assessed as growth inhibition at 1000 ug/mL after 24 hrs by disk diffusion assay; conditions: ATCC 14579, 24 h, read-out: DIZ; in short: as §2
Candida albicans [12] = test: Antifungal activity against Candida albicans ATCC 10231 assessed as growth inhibition after 24 hrs by liquid dilution method; conditions: ATCC 10231, 24 h; in short: as §1
Staphylococcus aureus [13] = test: Antibacterial activity against Staphylococcus aureus ATCC 6538 assessed as growth inhibition at 1000 ug/mL after 24 hrs by disk diffusion assay; conditions: ATCC 6538, 24 h, read-out: DIZ; in short: as §2

Row | Structure (SMILES) | MIC (Pseudomonas aeruginosa [1]; ATCC 15442, 24 h) | zone of inhibition at 1000 µg/mL (Escherichia coli [2]) | MIC (Escherichia coli [3]) | MBC (Bacillus cereus [4]) | MFC (Candida albicans [5]) | MBC (Staphylococcus aureus [6]) | MIC (Staphylococcus aureus [7]) | zone of inhibition at 1000 µg/mL (Pseudomonas aeruginosa [8]) | MIC (Bacillus cereus [9]) | zone of inhibition at 1000 µg/mL (Candida albicans [10]) | zone of inhibition at 1000 µg/mL (Bacillus cereus [11]) | MIC (Candida albicans [12]) | zone of inhibition at 1000 µg/mL (Staphylococcus aureus [13]) | diameter of the inhibition zone (DIZ) (Candida albicans [10]) | MIC (Pseudomonas aeruginosa [1])
1 | Cc1cc(C)cc(Nc2ccc(Nc3c(Cl)c(Cl)c(C#N)c(Cl)c3C#N)c3nc[nH]c(=O)c23)c1 | 20.8 µg/mL (≈ 40.8 µM) | 11.5 mm | 7.8 µg/mL (≈ 15.3 µM) | 31.3 µg/mL (≈ 61.4 µM) | 52.1 µg/mL (≈ 102 µM) | 31.3 µg/mL (≈ 61.4 µM) | 0.8 µg/mL (≈ 1.57 µM) | 10 mm | 0.7 µg/mL (≈ 1.37 µM) | 7 mm | 10.3 mm | 5.2 µg/mL (≈ 10.2 µM) | 10 mm |  | 
2 | N#Cc1c(Cl)c(Cl)c(Nc2ccc(N3CCCCC3)c3c(=O)[nH]cnc23)c(C#N)c1Cl | 1.3 µg/mL (≈ 2.74 µM) | 9 mm | 1 µg/mL (≈ 2.11 µM) | 6.5 µg/mL (≈ 13.7 µM) | 41.7 µg/mL (≈ 88 µM) | 4.6 µg/mL (≈ 9.71 µM) | 0.7 µg/mL (≈ 1.48 µM) | 8.7 mm | 0.5 µg/mL (≈ 1.06 µM) |  | 15 mm | 2.6 µg/mL (≈ 5.49 µM) | 9.7 mm | inactive | 
3 | OC(Cn1cncn1)(Cn1cncn1)c1ccc(F)cc1F [FLUCONAZOLE] |  |  |  |  | 15.6 µg/mL (≈ 50.9 µM) |  |  |  |  |  |  | 2 µg/mL (≈ 6.53 µM) |  |  | 
4 | N#Cc1c(Cl)c(Cl)c(Nc2ccc(Nc3cccc(Cl)c3)c3c(=O)[nH]cnc23)c(C#N)c1Cl | 20.8 µg/mL (≈ 40.3 µM) | 9 mm | 7.8 µg/mL (≈ 15.1 µM) | 41.7 µg/mL (≈ 80.8 µM) | 31.3 µg/mL (≈ 60.6 µM) | 31.3 µg/mL (≈ 60.6 µM) | 0.7 µg/mL (≈ 1.36 µM) | 8.7 mm | 0.5 µg/mL (≈ 0.969 µM) | 9 mm | 9 mm | 1.7 µg/mL (≈ 3.29 µM) | 8.5 mm |  | 
5 | N#Cc1c(Cl)c(Cl)c(Cl)c(C#N)c1Cl [CHLOROTHALONIL] | 1.7 µg/mL (≈ 6.39 µM) | 18.5 mm | 0.5 µg/mL (≈ 1.88 µM) | 1.7 µg/mL (≈ 6.39 µM) | 7.8 µg/mL (≈ 29.3 µM) | 2 µg/mL (≈ 7.52 µM) | 1.3 µg/mL (≈ 4.89 µM) | 15.8 mm | 0.7 µg/mL (≈ 2.63 µM) | 17 mm | 15.5 mm | 0.7 µg/mL (≈ 2.63 µM) | 14 mm |  | 
6 | CCn1cc(C(=O)O)c(=O)c2cc(F)c(N3CCNCC3)cc21 [NORFLOXACIN] | 0.7 µg/mL (≈ 2.19 µM) | 20 mm | 0.5 µg/mL (≈ 1.57 µM) | 6.5 µg/mL (≈ 20.4 µM) |  | 5.2 µg/mL (≈ 16.3 µM) | 1.2 µg/mL (≈ 3.76 µM) | 16.8 mm | 0.6 µg/mL (≈ 1.88 µM) | 21.8 mm | 18.6 mm |  | 17 mm |  | 
7 | CN(C)c1ccc(Nc2c(Cl)c(Cl)c(C#N)c(Cl)c2C#N)c2nc[nH]c(=O)c12 | 2 µg/mL (≈ 4.61 µM) | 19 mm | 1.3 µg/mL (≈ 3 µM) | 3.3 µg/mL (≈ 7.61 µM) | 7.8 µg/mL (≈ 18 µM) | 2.6 µg/mL (≈ 6 µM) | 3.3 µg/mL (≈ 7.61 µM) | 15 mm | 0.8 µg/mL (≈ 1.84 µM) | 15.5 mm | 18 mm | 0.5 µg/mL (≈ 1.15 µM) | 14.3 mm |  | 
8 | N#Cc1c(Cl)c(Cl)c(Nc2ccc(Nc3ccc(F)cc3)c3c(=O)[nH]cnc23)c(C#N)c1Cl | 1.7 µg/mL (≈ 3.4 µM) | 9 mm | 6.5 µg/mL (≈ 13 µM) | 6.5 µg/mL (≈ 13 µM) | 52.1 µg/mL (≈ 104 µM) | 6.5 µg/mL (≈ 13 µM) | 0.8 µg/mL (≈ 1.6 µM) | 11 mm | 0.7 µg/mL (≈ 1.4 µM) | 10.5 mm | 18 mm | 1.7 µg/mL (≈ 3.4 µM) | 11.5 mm |  | 
9 | Cc1ccc(Nc2ccc(Nc3c(Cl)c(Cl)c(C#N)c(Cl)c3C#N)c3nc[nH]c(=O)c23)cc1C |  | 10.8 mm | 83.3 µg/mL (≈ 163 µM) |  |  |  | 15.6 µg/mL (≈ 30.6 µM) | 9.4 mm | 0.8 µg/mL (≈ 1.57 µM) | 10 mm | 11 mm |  | 8.5 mm |  | inactive
10 | Cc1ccc(Nc2ccc(Nc3c(Cl)c(Cl)c(C#N)c(Cl)c3C#N)c3nc[nH]c(=O)c23)cc1 | 52.1 µg/mL (≈ 105 µM) | 10.5 mm | 104 µg/mL (≈ 210 µM) |  |  |  | 10.4 µg/mL (≈ 21 µM) | 12 mm | 0.7 µg/mL (≈ 1.41 µM) | 9.5 mm | 11 mm |  | 9.3 mm |  | 
11 | Cc1ccccc1Nc1ccc(Nc2c(Cl)c(F)c(C#N)c(F)c2C#N)c2nc[nH]c(=O)c12 | 208 µg/mL (≈ 450 µM) | 9.7 mm | 208 µg/mL (≈ 450 µM) |  |  |  | 208 µg/mL (≈ 450 µM) | 9.5 mm | 52.1 µg/mL (≈ 113 µM) | 7.5 mm | 10.8 mm |  | 10.3 mm |  | 
12 | Cc1cccc(Nc2ccc(Nc3c(Cl)c(F)c(C#N)c(F)c3C#N)c3nc[nH]c(=O)c23)c1 | 417 µg/mL (≈ 900 µM) | 9.3 mm | 500 µg/mL (≈ 1080 µM) |  |  |  | 500 µg/mL (≈ 1080 µM) | 10 mm | 292 µg/mL (≈ 630 µM) | 9.5 mm | 10 mm |  | 9.8 mm |  | 
13 | N#Cc1c(F)c(Cl)c(Nc2ccc(Nc3ccc(Cl)cc3)c3c(=O)[nH]cnc23)c(C#N)c1F | 500 µg/mL (≈ 1030 µM) | 9 mm | 208 µg/mL (≈ 431 µM) |  |  |  | 20.8 µg/mL (≈ 43 µM) | 12 mm | 41.7 µg/mL (≈ 86.3 µM) | 8.5 mm | 10.4 mm |  | 9.7 mm |  | 
14 | Cc1ccccc1Nc1ccc(Nc2c(Cl)c(Cl)c(C#N)c(Cl)c2C#N)c2nc[nH]c(=O)c12 | 83.4 µg/mL (≈ 168 µM) | 12.5 mm | 125 µg/mL (≈ 252 µM) |  |  |  | 52.1 µg/mL (≈ 105 µM) | 9 mm | 0.5 µg/mL (≈ 1.01 µM) |  | 10.5 mm |  | 10 mm | inactive | 
